Data taken from ChEMBL document CHEMBL1641587, “Indole-3-piperazinyl derivatives: novel chemical class of 5-HT(6) receptor antagonists” (Bioorg Med Chem Lett, 2011).
Values belong to the compound of their own block, whether it stands above or below them. Active and inactive are the calls of the source. The rule behind the calls is not given here.

What was measured:
[1] = target: T1, 5-hydroxytryptamine receptor 6 (Homo sapiens, UniProt P50406); assay: Displacement of [3H]LSD from human cloned 5HT6 receptor expressed in human HeLa cells by glass fiber filtration assay; format: cell-based
In short: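 Radioligand binding to human cloned 5-HT6 receptors stably expressed in HeLa cells. Ki values were determined.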

Cytochrome P450 2D6 = Cytochrome P450 2D6 (Homo sapiens, UniProt P10635); assay: Inhibition of human CYP2D6; format: ADME
In short: (§1)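 Isoform-selective assays using heterologously expressed human CYP2D6 or CYP3A4. IC50 is the mean of duplicate determinations.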

[2] = target: T1, 5-hydroxytryptamine receptor 6; assay: Antagonist activity at human recombinant 5HT6 receptor expressed in CHO cells assessed as inhibition of 5-HT-stimulated cAMP accumulation by luminometry; format: functional, cell-based
In short: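 Non-radioactive cell-based functional assay in CHO cells expressing 5-HT6 receptor; antagonism read as inhibition of 5-HT-stimulated cAMP accumulation. IC50 and Kb values derived, each the mean of two experiments.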

[3] = Selectivity ratio of IC50 for NET to IC50 for human recombinant 5HT6 receptor
[4] = Selectivity ratio of IC50 for dopamine D2 receptor to IC50 for human recombinant 5HT6 receptor
[5] = Selectivity ratio of IC50 for histamine H1 receptor to IC50 for human recombinant 5HT6 receptor
Cytochrome P450 3A4 = Cytochrome P450 3A4 (Homo sapiens, UniProt P08684); assay: Inhibition of human CYP3A4; format: ADME; in short: as §1
[6] = Metabolic stability in human liver microsomes at 2.5 uM after 0.5 hrs; format: ADME, Microsome
In short: (§2)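 Wistar rat or human liver microsomes were incubated with 2.5 µM compound for 0.5 h, and % metabolized was measured.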

[7] = Metabolic stability in Wistar rat liver microsomes at 2.5 uM after 0.5 hrs; format: ADME, Microsome; in short: as §2
[8] = Selectivity ratio of IC50 for SERT to IC50 for human recombinant 5HT6 receptor
[9] = Cmax in Wistar rat at 5 mg/kg, po; format: ADME, organism-based; set-up: dose 5 mg/kg, route oral; settings: in vivo
In short: (§3)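 Fasted male Wistar rats received a 5 mg/kg dose orally or iv, with water for injection as vehicle for both routes. n = 3 per route. Plasma parameters were derived per route: AUC, Cmax, t1/2, Vz, clearance, and oral bioavailability (F).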

Rattus norvegicus [10] = assay: Cognitive enhancing effect in Wistar rat at 10 mg/kg, po by novel object recognition test; format: functional, organism-based; set-up: dose 10 mg/kg
In short: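 Novel object recognition test in male Wistar rats. Drug or vehicle (PEG 400 50% v/v, 1 mL/kg) was given p.o. 60 min before the test, n=6-9/group. Read-out was exploration time of the familiar versus the novel object, given as mean SEM and analysed by paired t test.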

[11] = AUC in Wistar rat at 5 mg/kg, po; format: ADME, organism-based; set-up: dose 5 mg/kg, route oral; settings: plasma; in short: as §3
[12] = Clearance in Wistar rat at 5 mg/kg, po; format: ADME, organism-based; set-up: dose 5 mg/kg, route oral; settings: in vivo; in short: as §3
[13] = Cmax in Wistar rat at 5 mg/kg, iv; format: ADME, organism-based; set-up: dose 5 mg/kg, route intravenous; settings: in vivo; in short: as §3
[14] = Clearance in Wistar rat at 5 mg/kg, iv; format: ADME, organism-based; set-up: dose 5 mg/kg, route intravenous; settings: in vivo; in short: as §3
[15] = Half life in Wistar rat at 5 mg/kg, po; format: ADME, organism-based; set-up: dose 5 mg/kg, route oral; settings: in vivo; in short: as §3
[16] = AUC in Wistar rat at 5 mg/kg, iv; format: ADME, organism-based; set-up: dose 5 mg/kg, route intravenous; settings: plasma; in short: as §3
Rattus norvegicus [17] = assay: Apparent volume of distribution in Wistar rat at 5 mg/kg, po; format: ADME, organism-based; set-up: dose 5 mg/kg, route oral; settings: in vivo; in short: as §3
Rattus norvegicus [18] = organism: Rattus norvegicus; settings: 10 mg/kg
[19] = Half life in Wistar rat at 5 mg/kg, iv; format: ADME, organism-based; set-up: dose 5 mg/kg, route intravenous; settings: in vivo; in short: as §3
[20] = Oral bioavailability in Wistar rat at 5 mg/kg; format: ADME, organism-based; settings: in vivo; in short: as §3
[21] = Apparent volume of distribution in Wistar rat at 5 mg/kg, iv; format: ADME, organism-based; set-up: dose 5 mg/kg, route intravenous; settings: in vivo, read-out: Vz; in short: as §3

Cytochrome P450 3A4, sequence (P08684 whole entry): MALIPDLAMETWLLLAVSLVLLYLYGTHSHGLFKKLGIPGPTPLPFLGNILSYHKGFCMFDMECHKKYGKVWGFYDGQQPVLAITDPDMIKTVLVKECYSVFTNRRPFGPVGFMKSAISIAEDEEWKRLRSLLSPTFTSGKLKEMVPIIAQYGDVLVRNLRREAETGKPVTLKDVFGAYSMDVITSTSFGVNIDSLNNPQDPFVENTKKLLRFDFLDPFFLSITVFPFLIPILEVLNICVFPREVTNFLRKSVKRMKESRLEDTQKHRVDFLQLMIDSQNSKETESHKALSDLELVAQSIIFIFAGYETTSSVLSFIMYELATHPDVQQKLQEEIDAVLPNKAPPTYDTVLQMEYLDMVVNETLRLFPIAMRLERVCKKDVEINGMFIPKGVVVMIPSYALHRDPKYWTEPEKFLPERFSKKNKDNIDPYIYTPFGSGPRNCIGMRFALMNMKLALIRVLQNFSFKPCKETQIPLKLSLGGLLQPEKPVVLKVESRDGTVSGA
Cytochrome P450 2D6, sequence (P10635 whole entry, canonical isoform): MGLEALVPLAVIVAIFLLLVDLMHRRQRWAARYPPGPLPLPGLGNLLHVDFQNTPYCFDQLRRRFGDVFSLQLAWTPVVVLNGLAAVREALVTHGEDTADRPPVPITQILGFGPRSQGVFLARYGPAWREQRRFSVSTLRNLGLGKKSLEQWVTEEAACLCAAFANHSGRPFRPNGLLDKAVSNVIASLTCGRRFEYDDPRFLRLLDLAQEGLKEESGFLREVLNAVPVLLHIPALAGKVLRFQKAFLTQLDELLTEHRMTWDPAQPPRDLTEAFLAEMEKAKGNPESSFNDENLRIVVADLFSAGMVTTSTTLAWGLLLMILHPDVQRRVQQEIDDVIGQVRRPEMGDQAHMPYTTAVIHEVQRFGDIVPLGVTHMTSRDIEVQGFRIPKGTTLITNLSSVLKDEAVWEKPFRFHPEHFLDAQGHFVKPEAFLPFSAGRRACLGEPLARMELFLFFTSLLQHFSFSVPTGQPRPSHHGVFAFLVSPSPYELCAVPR
T1 sequence (P50406 whole entry): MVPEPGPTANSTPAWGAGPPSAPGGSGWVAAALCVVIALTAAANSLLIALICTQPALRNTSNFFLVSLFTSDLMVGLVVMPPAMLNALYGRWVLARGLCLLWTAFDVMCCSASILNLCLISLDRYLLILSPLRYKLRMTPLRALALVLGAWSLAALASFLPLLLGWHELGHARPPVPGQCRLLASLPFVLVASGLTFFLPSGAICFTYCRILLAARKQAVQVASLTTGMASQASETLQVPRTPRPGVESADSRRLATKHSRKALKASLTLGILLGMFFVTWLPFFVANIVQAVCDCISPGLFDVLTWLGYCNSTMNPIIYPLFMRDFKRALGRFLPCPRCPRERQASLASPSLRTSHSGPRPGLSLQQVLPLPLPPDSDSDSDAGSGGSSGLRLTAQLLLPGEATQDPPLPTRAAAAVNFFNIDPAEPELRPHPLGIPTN

SMILES: CCN1CCN(c2cn(S(=O)(=O)c3ccc4ccccc4c3)c3cc(Cl)ccc23)CC1
Ki [1]: 25.5 nM

SMILES: CN1CCN(c2cn(S(=O)(=O)c3cccc(Cl)c3)c3ccccc23)CC1
Ki [1]: 10.8 nM

SMILES: CCN1CCN(c2cn(S(=O)(=O)c3ccc(OC)cc3)c3cc(Cl)ccc23)CC1
Ki [1]: 82.3 nM

SMILES: CCN1CCN(c2cn(S(=O)(=O)c3ccc(C(C)C)cc3)c3ccccc23)CC1
Ki [1]: 8.6 nM

SMILES: CN1CCN(c2cn(S(=O)(=O)c3ccccc3Br)c3ccccc23)CC1
Ki [1]: 15.2 nM

SMILES: CN1CCN(c2cn(S(=O)(=O)c3ccccc3)c3ccccc23)CC1
Ki [1]: 15.9 nM

SMILES: CCN1CCN(c2cn(S(=O)(=O)c3ccc(C(C)C)cc3)c3ccc(Cl)cc23)CC1
Ki [1]: 30.5 nM

SMILES: CCN1CCN(c2cn(S(=O)(=O)c3ccccc3Br)c3ccc(Cl)cc23)CC1
Ki [1]: 20.3 nM

SMILES: CCN1CCN(c2cn(S(=O)(=O)c3cc(OC)ccc3OC)c3cc(Cl)ccc23)CC1
Ki [1]: 63.5 nM

SMILES: CN1CCN(c2cn(S(=O)(=O)c3ccccc3Br)c3cc(Cl)ccc23)CC1
Ki [1]: 30.2 nM

Continued, in another order:

IC50 (Cytochrome P450 2D6): 26400 nM
IC50 [2]: 292 nM
Kb [2]: 0.5 nM
Ratio IC50 [3]: > 50
Ratio IC50 [4]: > 50
Ratio IC50 [5]: > 50
IC50 (Cytochrome P450 3A4): 4770 nM
% metabolism at 0.5 h, 2.5 µM [6]: 85%
Ki [1]: 11.8 nM
% metabolism at 0.5 h, 2.5 µM [7]: 99%
Ratio IC50 [8]: > 50
SMILES: CN1CCN(c2cn(S(=O)(=O)c3ccc(F)cc3)c3ccccc23)CC1

IC50 (Cytochrome P450 2D6): 28800 nM
IC50 [2]: 322 nM
Kb [2]: 0.6 nM
Ratio IC50 [3]: > 50
Ratio IC50 [4]: > 50
Ratio IC50 [5]: > 50
IC50 (Cytochrome P450 3A4): 4610 nM
% metabolism at 0.5 h, 2.5 µM [6]: 96%
Ki [1]: 9.2 nM
% metabolism at 0.5 h, 2.5 µM [7]: 99%
Ratio IC50 [8]: > 50
SMILES: CN1CCN(c2cn(S(=O)(=O)c3ccc(F)cc3)c3ccc(Br)cc23)CC1

Ki [1]: 55.3 nM
SMILES: CC(C)c1ccc(S(=O)(=O)n2cc(N3CCN(C)CC3)c3ccc(Cl)cc32)cc1

Ki [1]: 23.2 nM
SMILES: CC(C)c1ccc(S(=O)(=O)n2cc(N3CCN(C)CC3)c3cc(Br)ccc32)cc1

IC50 [2]: 1780 nM
Kb [2]: 3.5 nM
Ratio IC50 [3]: > 50
Ratio IC50 [4]: > 50
Ratio IC50 [5]: > 50
Ki [1]: 10.7 nM
Ratio IC50 [8]: > 50
SMILES: CCN1CCN(c2cn(S(=O)(=O)c3ccc(F)cc3)c3ccc(Cl)cc23)CC1

Ki [1]: 10.2 nM
SMILES: CN1CCN(c2cn(S(=O)(=O)c3ccccc3Br)c3ccc(Br)cc23)CC1

IC50 [2]: 1530 nM
Kb [2]: 3 nM
Ratio IC50 [3]: > 50
Ratio IC50 [4]: > 50
Ratio IC50 [5]: > 50
Ki [1]: 7.8 nM
Ratio IC50 [8]: > 50
SMILES: CN1CCN(c2cn(S(=O)(=O)c3cccc(Cl)c3)c3ccc(Br)cc23)CC1

IC50 (Cytochrome P450 2D6): 39200 nM
Cmax [9]: 40 ng/mL
IC50 [2]: 310 nM
Kb [2]: 0.53 nM
Ratio IC50 [3]: > 50
Ratio IC50 [4]: > 50
AUC [11]: 59 ng·h/mL
Ratio IC50 [5]: > 50
IC50 (Cytochrome P450 3A4): 5540 nM
% metabolism at 0.5 h, 2.5 µM [6]: 80%
CL/F [12]: 2200 mL/min/kg
Cmax [13]: 365 ng/mL
clearance [14]: 133 mL/min/kg
half-life [15]: 2.35 h
Ki [1]: 3.4 nM
AUC [16]: 674 ng·h/mL
Vz (Rattus norvegicus [17]): 436 L/kg
% metabolism at 0.5 h, 2.5 µM [7]: 95%
Ratio IC50 [8]: > 50
half-life [19]: 4.47 h
bioavailability [20]: 8%
Vd [21]: 51.8 L/kg
SMILES: CC(C)c1ccc(S(=O)(=O)n2cc(N3CCN(C)CC3)c3ccccc32)cc1
Activity (Rattus norvegicus [10]): Active
inhibition (Rattus norvegicus [18]): Active

Ki [1]: 10.6 nM
SMILES: CCN1CCN(c2cn(S(=O)(=O)c3ccc(F)cc3)c3ccc(Br)cc23)CC1

Ki [1]: 30.1 nM
SMILES: CCN1CCN(c2cn(S(=O)(=O)c3ccc(C(C)C)cc3)c3ccc(Br)cc23)CC1
